Published values of several laboratories.
Each line is one published result; the experiments were not run side by side.
Target: cGMP-dependent protein kinase 1 (PRKG1, Homo sapiens, UniProt Q13976)
Residues used in one study (Q13976 1-671): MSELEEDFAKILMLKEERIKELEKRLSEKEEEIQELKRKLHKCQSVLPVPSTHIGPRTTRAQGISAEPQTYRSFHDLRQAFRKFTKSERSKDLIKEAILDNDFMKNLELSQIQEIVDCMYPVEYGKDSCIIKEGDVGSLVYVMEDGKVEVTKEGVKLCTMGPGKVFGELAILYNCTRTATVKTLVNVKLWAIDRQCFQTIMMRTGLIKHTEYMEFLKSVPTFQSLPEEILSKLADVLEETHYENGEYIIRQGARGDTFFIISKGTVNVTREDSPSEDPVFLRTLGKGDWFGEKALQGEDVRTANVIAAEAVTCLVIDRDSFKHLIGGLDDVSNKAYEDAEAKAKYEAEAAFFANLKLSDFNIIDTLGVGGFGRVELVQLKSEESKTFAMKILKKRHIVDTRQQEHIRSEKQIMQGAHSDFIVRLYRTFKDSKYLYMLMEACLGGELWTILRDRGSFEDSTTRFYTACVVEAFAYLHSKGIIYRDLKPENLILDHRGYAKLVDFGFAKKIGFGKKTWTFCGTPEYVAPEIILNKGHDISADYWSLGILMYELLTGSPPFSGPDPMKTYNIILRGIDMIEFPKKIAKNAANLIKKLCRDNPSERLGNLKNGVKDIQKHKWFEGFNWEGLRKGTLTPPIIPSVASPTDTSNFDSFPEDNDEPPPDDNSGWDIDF

COc1ccnn2ncc(-c3ccnc(N(C)C)n3)c12
remaining binding (binding; 1 µM): 100%

O=C(NCC1CCOCC1)c1n[nH]cc1NC(=O)c1c(F)cccc1F
remaining binding (binding, competition with immobilised ligand; 1 µM): 100%

COc1cnc(Nc2cccc(S(N)(=O)=O)c2)nc1N1CCN(c2ccccc2)C(=O)C1
remaining binding (binding, competition with immobilised ligand; 1 µM): 100%

F[C@@H]1CCN(c2nccc(-c3cnn4ncccc34)n2)C1
remaining binding (binding; 1 µM): 90%

O=C(c1ccc(Nc2ncc(Cl)c(-c3ccc(Cl)s3)n2)cc1)N1CCC(N2CCCC2)CC1
remaining binding (binding, competition with immobilised ligand; 1 µM): 100%

C[C@@H]1CCN(c2nccc(-c3cnn4ncccc34)n2)C1
remaining binding (binding; 1 µM): 68%

CCOC(=O)c1cc2cc(-c3cc(C(=O)NCc4ccc(C(=O)O)cc4)nn3C)ccc2[nH]1
remaining binding (cell-free assay, competition with immobilised ligand; 0.1 µM): 91%

CC1CCCN1c1nccc(-c2cnn3ncccc23)n1 (stereo not drawn)
remaining binding (binding; 1 µM): 89%

O=C(NCCCN1CCOCC1)c1ccc(Nc2ncc(Cl)c(-c3ccc(Cl)s3)n2)cc1
remaining binding (binding, competition with immobilised ligand; 1 µM): 100%

C=CC(=O)N1CCC(C(=O)NCC(=O)N2CCN(c3nc(-c4cnc(N)nc4C(F)F)nc(N4CCOCC4)n3)CC2)CC1
remaining binding (binding, competition with immobilised ligand; 1 µM): 87%

CN(C)c1nccc(-c2cnc3ncccn23)n1
remaining binding (binding; 1 µM): 81%

CC1=C(C#N)[C@@H](c2ccc3[nH]nc(C)c3c2)C(C#N)=C(c2ccc(Cl)cc2)N1
remaining binding (cell-free assay, competition with immobilised ligand; 1 µM): 86.9%

N[C@@H]1CCN(c2nccc(-c3cnn4ncccc34)n2)C1
remaining binding (binding; 1 µM): 100%

C[C@@]1(Cc2ccc(C#N)cc2)C(=O)N(c2cc(Cl)cc(Cl)c2)c2ncc(C(=O)NC3(c4nc(C5CCC5)no4)CC3)n21
remaining binding (cell-free assay, competition with immobilised ligand; 1 µM): 100%

O=C(c1ccc(Nc2nccc(-c3cc4ccccc4s3)n2)cc1)N1CCC(N2CCCC2)CC1
remaining binding (binding, competition with immobilised ligand; 1 µM): 100%

CN([C@@H]1CCc2c(CC(=O)O)c3cc(S(C)(=O)=O)ccc3n2C1)S(=O)(=O)c1ccc(F)cc1
remaining binding (cell-free assay, competition with immobilised ligand; 1 µM): 95%

COc1cnc(Nc2cccc(S(N)(=O)=O)c2)nc1N1CCN(c2ccccc2)CC1
remaining binding (binding, competition with immobilised ligand; 1 µM): 100%

COc1ccc2c(c1)O[C@@H](c1ccc(OC)c(OC)c1)C[C@H]2NC(=O)C1(c2ccc3c(c2)OC(F)(F)O3)CC1
remaining binding (cell-free assay, competition with immobilised ligand; 1 µM): 100%

C[C@@H](c1ccc(-n2cnc3c(N)ncnc32)cc1)N1CCc2nn(C)c(Cc3ccccc3)c2C1=O
remaining binding (binding, competition with immobilised ligand; 0.1 µM): 82%

CCCOc1ccc([C@H]2[C@H](C(=O)O)[C@@H](c3ccc4c(c3)OCO4)CN2CC(=O)Nc2c(CC)cccc2CC)cc1
remaining binding (cell-free assay, competition with immobilised ligand; 1 µM): 88%

FC(F)(F)Oc1cccc(-c2cnc3ccc(-c4ccncc4)nn23)c1
remaining binding (cell-free assay, competition with immobilised ligand; 5 µM): 98%
